Source: PubChem BioAssay (several laboratories)
The list is not random: actives were taken first. Their share in the collection is about 5.2%.
NS3 helicase inh = HCV NS3 helicase inhibition; NS3 helicase DNA unwinding, Cy5 molecular beacon fluorescence; inhibition, % at 10.9 µM; hit rate 0.56% among 290,000; AID 1800;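 active = inhibition above the mean of all tested compounds plus 3 SD, set per campaign, cut at about 35% in these data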
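Test system: hepatitis C virus NS3 helicase domain fragment enzyme. Also added: annealed dual-labelled DNA beacon duplex, ATP-started. Timing: 60 min unwinding reaction at 25 °C after ATP addition. Technique: Cy5 fluorescence. Measure: % inhibition of unwinding.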
PfM18AAP inh = blocks P. falciparum M18 aspartyl aminopeptidase; recombinant PfM18AAP, H-Glu-NHMec fluorogenic cleavage; hit rate 1.2% among 290,000; inhibition, % at 7.35 µM;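 active = inhibition above the campaign mean inhibition over all tested compounds plus 3 SD, cut at about 28% in these data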
ALR H2O2 inh = inhibitors of human sulfhydryl oxidase ALR; P55789; purified ALR, DTT oxidation, H2O2 HRP-luminol luminescence; inhibition, % (concentration not given with the values); hit rate 3.8% among 290,000;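 active = mean replicate inhibition above about 79%, with every replicate also reaching it, limit read from the data; inconclusive = only one of the two criteria met; inactive = mean below limit and not every replicate reaching it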
Target sequence (P55789 whole entry, looked up): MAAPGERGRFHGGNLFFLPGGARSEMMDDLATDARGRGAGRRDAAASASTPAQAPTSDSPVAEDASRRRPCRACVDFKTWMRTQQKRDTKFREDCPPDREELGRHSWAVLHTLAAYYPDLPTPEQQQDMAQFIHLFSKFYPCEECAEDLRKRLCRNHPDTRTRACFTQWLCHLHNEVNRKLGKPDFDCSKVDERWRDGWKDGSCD
EBNA-1 inhibitor = blocks EBNA-1 binding to DNA. hit rate 0.34% among 300,000. inhibition, % at 14.8 µM. EBNA-1 DNA binding, fluorescence polarization. AID 1950; in the data active = inhibition above about 28%
core dimer inh = HCV core protein dimerization inhibition; TR-FRET GST/Flag-core106 dimerization, 1536-well; inhibition, % at 5 µM; hit rate 0.33% among 300,000;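 active = inhibition above the mean of all tested compounds plus 3 SD, set per screening campaign, cut at about 45% in these data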
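test system = GST/Flag-tagged HCV core106 proteins | probe or stimulus = Eu donor and XL665 acceptor anti-tag antibodies | times = compound-protein-antibody incubation 4 h at 22.5 °C | signal = TR-FRET, excitation 340 nm, emission 617 and 671 nm | measure = percent inhibition of core106 dimerization signal | controls = wells lacking GST-core106 and wells with excess unlabelled core106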
ZTA DNA inh = ZTA (EBV) inhibition in EBNA-1 counter-screen; P03206; ZTA-DNA binding, fluorescence polarization; inhibition, % at 11 µM; hit rate 0.15% among 320,000; in the data active = inhibition above about 33%
Target sequence (P03206 whole entry, looked up): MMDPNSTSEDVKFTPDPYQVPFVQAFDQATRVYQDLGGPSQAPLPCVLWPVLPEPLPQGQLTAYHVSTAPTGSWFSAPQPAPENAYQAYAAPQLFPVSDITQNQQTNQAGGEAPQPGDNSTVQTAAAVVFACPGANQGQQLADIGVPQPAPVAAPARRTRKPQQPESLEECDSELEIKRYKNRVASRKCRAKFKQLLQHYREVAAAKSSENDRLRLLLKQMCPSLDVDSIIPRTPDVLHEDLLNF
Numbers stand for hits; . = inactive; ? = inconclusive; / = no result shown.

SMILES	NS3 helicase inh	PfM18AAP inh	ALR H2O2 inh	EBNA-1 inhibitor	core dimer inh	ZTA DNA inh
COc1ccc(-c2csc3[nH]c(=S)n(-c4ccccc4)c(=O)c23)cc1OC	.	.	83	.	.	.
CCOc1ccc(NC(=O)CSc2nncc(=O)[nH]2)cc1	.	.	99	.	.	.
c1ccc(N2CCOCCOCCOCCOCC2)cc1	.	.	99	.	.	.
COc1ccc(NC2CCCN(C(=O)COc3ccc(C)cc3)C2)cc1 (stereo not drawn)	.	.	90	.	.	.
Cc1nc(-c2cccc(S(=O)(=O)N3CC(C)OC(C)C3)c2)cs1 (stereo not drawn)	.	.	98	.	.	.
O=C(CCl)N=c1sccn1Cc1ccc(Cl)cc1Cl	.	.	95	.	.	.
O=S(=O)(C/C(=C/CO)S(=O)(=O)c1ccccc1)c1ccccc1	.	.	99	.	.	.
O=C(OCCc1ccccc1)c1cc(O)c(O)c(O)c1	/	/	99	.	.	.
COc1ccc(NC2CCCN(C(=O)CCc3ccccc3F)C2)cc1 (stereo not drawn)	.	.	100	.	.	.
O=C(c1ccc2[nH]ccc2c1)N1CCCC(Nc2ccccc2)C1 (stereo not drawn)	.	.	99	.	.	.
C=CCn1c(SCC(=O)NCC2CCCO2)nnc1-c1ccncc1 (stereo not drawn)	/	/	.	/	/	.
COc1ccccc1CN(Cc1cc2cc3c(cc2[nH]c1=O)OCCO3)Cc1nnnn1Cc1ccco1	.	.	.	.	.	.
O=C(C1CCC1)N1CCN(c2ccc(Cl)cc2)CC1	.	.	92.7	/	/	/
CCn1c(SCC(N)=O)nc2sc3c(c2c1=O)CCN(C)C3	.	.	.	.	.	.
Cc1ccc(NC2CCCN(C(=O)c3ccc4[nH]ccc4c3)C2)cc1C (stereo not drawn)	.	.	88	.	.	.
Cc1cc(C)nc(NS(=O)(=O)c2ccc(NC(=O)COc3ccccc3)cc2)n1	.	.	99	.	.	.
CC(=O)N1CCN=C1SCc1cccc(F)c1	.	.	97.0	.	.	.
COc1ccc(/C=C2/C(=N)N3N=C(CC(=O)N4CCCC4)SC3=NC2=O)cc1OC	.	.	.	.	.	.
Cn1c(-c2sc3ccccc3c2Cl)n[nH]c1=S	.	.	97	.	.	.
CC(C)[C@H](NS(=O)(=O)c1ccccc1)C(=O)Nc1nccs1	/	/	.	/	/	/
Cc1cccc(NC(=O)CN(C2=NC3CS(=O)(=O)CC3S2)c2ccccc2F)c1 (stereo not drawn)	.	.	99	.	.	.
CCOc1ccc(CCNC(=O)COC(=O)c2sccc2C)cc1OCC	/	/	.	.	.	.
CCOc1cc(/C=C2/C(=N)N3C(=NC2=O)SN=C3S(C)(=O)=O)ccc1OS(=O)(=O)c1ccccc1	.	.	94.8	.	.	.
Cc1cc(C)cc(NC(=O)Nc2c(Br)cnn2C)c1	.	.	/	.	.	.
O=C(C[C@@H]1C/C=C\CC[C@H](Cc2ccc(F)cc2)C(=O)OC[C@@H]2CCCN2C1=O)N[C@H](CO)Cc1ccccc1	/	/	.	/	/	/
SMILES	NS3 helicase inh	PfM18AAP inh	ALR H2O2 inh	EBNA-1 inhibitor	core dimer inh	ZTA DNA inh
Cc1ccc2ccccc2c1NC(=O)c1ccco1	.	.	.	.	.	.
CCOc1ccc(N(C)c2ccc(/C=C3/SC(=S)NC3=O)cc2)cc1	.	.	.	.	.	.
C=C(CCC(=O)c1ccccc1)C(=O)c1ccccc1	.	.	97	.	.	.
CC(C)[C@H](NC(=O)c1ccco1)C(=O)OCC(=O)c1ccc2c(c1)NC(=O)CO2	.	.	100	.	.	.
CCCc1cc(=O)[nH]c(SCC(=O)c2cc(C)n(C)c2C)n1	.	.	98	.	.	.
CC(C)C(C)NC(=O)CSc1nnc(-c2c[nH]c3ccccc23)o1 (stereo not drawn)	.	.	/	.	.	.
CC1(C)CC(=O)C=C(Nc2ccc(C(=O)O)cc2)C1	.	.	.	.	.	.
CC1(C)CC(NC(=O)c2cc(Cl)ccc2Cl)CC(C)(C)N1	.	.	.	.	.	.
COc1ccc(/C=N/NC(=O)C2COc3ccccc3O2)cc1OC (stereo not drawn)	.	.	.	.	.	.
O=c1cc(CO)oc(CN2CCN(c3ccccc3)CC2)c1O	.	.	98	.	.	.
CCOC(=O)C1CCN(c2cc3c(cc2NC(=O)c2cc(OC)ccc2Br)n(C)c(=O)n3C)CC1	.	.	/	.	.	.
Cc1cc(C2=NNC(=NC3CC3)SC2)c(C)n1-c1ccccc1F	.	.	.	.	.	.
COc1cc2c(cc1NC(=O)CSc1nccn1C)oc1ccccc12	.	.	.	.	.	.
Clc1ccc(SCc2cn3ccccc3n2)cc1	.	.	.	.	.	.
Cc1ccc(-c2nc(CS(=O)CC(=O)NC3CCCCC3)c(C)o2)cc1 (stereo not drawn)	.	.	99	.	.	.
COC(=O)c1ccccc1NC(=O)CN1C(=O)C2CCCN2c2ncc(Cl)cc21 (stereo not drawn)	.	.	.	.	50	.
c1cn2c(NC3CCCC3)c(-c3ccc(N4CCOCC4)cc3)nc2cn1	/	/	99	.	.	.
O=C(Nc1ccc(N2CCOCC2)cc1N1CCOCC1)c1cccs1	.	.	78	.	.	.
Cc1cc(C)nc(NS(=O)(=O)c2ccc(NC(=O)c3ccc(O)cc3O)cc2)n1	.	.	99	/	/	/
C=CCn1c(SCc2ccc(C(=O)O)cc2)nc2sc(C)c(C)c2c1=O	.	.	99	.	.	.
COc1ccc(C(=O)CN2CCN(c3cc(C)nc4ccccc34)CC2)cc1	.	.	.	.	.	.
Nc1ccc(C(=O)OCCc2ccccc2)cc1	/	/	/	.	.	.
CC[n+]1c(C=C2C=C(C)OC(C)=C2)sc2ccccc21	.	.	/	/	/	/
CCN(CC(=O)N1CCCC1)S(=O)(=O)c1cc(C)ccc1OC	.	.	.	.	.	.
CCn1c(SCC(=O)Nc2cccc(F)c2)nc2c(c1=O)SC(C)C2 (stereo not drawn)	.	.	/	.	.	.
SMILES	NS3 helicase inh	PfM18AAP inh	ALR H2O2 inh	EBNA-1 inhibitor	core dimer inh	ZTA DNA inh
CC(=O)NC1=C(Nc2ccc(N(C)C)cc2)C(=O)c2ccccc2C1=O	.	29	100	41	.	37
CC(=O)C(Sc1nccc(-c2cccs2)n1)C(C)=O	.	.	98	.	.	.
CCn1c(SCC(=O)Nc2ccc(C)cc2)nc2sc3c(c2c1=O)CCN(C)C3	.	.	99.1	.	.	.
CCC(C(=O)OC)n1cnc2scc(-c3ccc(C)c(C)c3)c2c1=O (stereo not drawn)	.	.	.	.	.	.
Cc1ccc[n+](-c2[nH]c(=O)sc2/C=N/N=C(\[O-])CCn2c3ccccc3c3ccccc32)c1	.	.	.	.	.	.
O=C(NNc1cccc(Cl)n1)c1cccnc1Cl	.	32	.	.	.	.
CCN1/C(=C/c2ccc3cc(C)ccc3[n+]2CC)Sc2ccccc21	.	49	.	.	.	.
